Mot1-301 SUMO: yeast Mot1-301 growth rescue at high temperature, primary screen, SUMOylation pathway inhibitor project, S. cerevisiae, ATP luminescence, 38.5C; AID 2716, 2010; S. cerevisiae Mot1-301 growth rescue; percent above DMSO median, 100 means doubled; 320,000 tested, 1% active; growth rescue, % at 18.8 µM;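 active = every valid replicate shows activation above 250% relative to neutral control wells; inactive = the rest, any valid replicate at or below 250%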
Cneo AK release: Cryptococcus neoformans cell lysis inducers, primary screen, AK release luminescence, single concentration; C. neoformans lysis, adenylate kinase release luminescence, 4 h; normalised: neutral wells 0, clomiphene wells 100; lysis activity, % at 15 µM; 360,000 tested, 0.2% active;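 active = mean lysis activity across replicates of at least 80%, whatever share of replicates individually reach that level; inactive = mean lysis activity below 80%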
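Material: C. neoformans cells | Amount: Yeast cell density of 5 × 10^6 cells/mL | Medium: Fresh YPD growth medium | Dosing: Single dose | Times: Static 4 h at 37 °C with compound, 1 h detection | Detection: AK luminescence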
C2C12 statin: suppressors of statin myotoxicity in C2C12 myotubes, primary screen, cell-based, single point, plate reader; AID 602340, 2012; C2C12 myotubes + simvastatin, ATP luminescence, 48 h; scaled: DMSO 0, geranylgeraniol control 100; rescue of ATP level, % at 7.49 µM; 330,000 tested, 0.78% active;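 active = mean ATP rescue above about 67%, or every replicate alone reaching that limit, limit read from the data, passing the limit was not always enough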;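 also: myotubes were challenged with 10 µM simvastatin during compound exposure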
Large screens that a line does not name were inactive; ! = not confirmed by another sample. A selection: hits, their analogues and other compounds. The true share with any hit is near 1.5%.

CCCCOc1ccc(N2CC(C(=O)NCCc3ccc(OC)c(OC)c3)CC2=O)cc1 (centres undefined)	Mot1-301 SUMO 908.6 (no result: Cneo AK release, C2C12 statin)
Cc1cccc(OCCCC(=O)Nc2ccc(N(C)C)cc2)c1	none (no result: Cneo AK release, C2C12 statin)
CN1CCN(C(=O)C[C@@H]2C[C@@H]3c4cc(NC(=O)Nc5ccc(C(F)(F)F)cc5)ccc4O[C@@H]3[C@@H](CO)O2)CC1	none (no result: Mot1-301 SUMO)
CN1CCN(C(=O)C[C@@H]2CC[C@H]3[C@@H](COC[C@@H](O)CN3S(=O)(=O)c3cccc(F)c3)O2)CC1	none (no result: Mot1-301 SUMO)
COc1ccc(N2C(=O)CCC(C(=O)NCCN3CCOCC3)C2c2ccc(OC)c(OC)c2)cc1 (centres undefined)	none (no result: Mot1-301 SUMO, C2C12 statin)
CCOC(=O)c1ccc(S(=O)(=O)NNc2ccc(C(F)(F)F)cn2)cc1	none
O=C(OCc1nc2ccccc2s1)c1ccccc1O	none (no result: Cneo AK release, C2C12 statin)
O=C(C[C@H]1CC[C@@H](NC(=O)C2CCOCC2)[C@H](CO)O1)NCc1ccccc1Cl	none (no result: Mot1-301 SUMO)
COC(=O)CCC(=O)NNC(=O)c1cccc(Br)c1	none (no result: C2C12 statin)
Cn1c(CCN2CCCCC2)nc2cc(NC(=O)Nc3ccccc3)ccc21	C2C12 statin 116 (no result: Mot1-301 SUMO)
C[C@@H]1CN([C@H](C)CO)S(=O)(=O)c2ccc(C#CCC3CCCC3)cc2O[C@@H]1CN(C)C	none (no result: Mot1-301 SUMO)
CC(C)Nc1nc(NC(C)C)nc(N(C)n2cnnc2)n1	C2C12 statin 98.3
CCc1cc[n+](-c2nc([O-])sc2C=O)cc1	C2C12 statin 108
CCC(C)(CCNC(=O)Cc1ccccc1)c1ccccc1OC (centres undefined)	C2C12 statin 121.1
CCC(=O)N1N=C(c2ccc(C)cc2)CC1c1ccco1 (centres undefined)	none (no result: Cneo AK release, C2C12 statin)
CCOC(=O)N1CCN(S(=O)(=O)c2ccc3[nH]cc(C(=O)O)c(=O)c3c2)CC1	C2C12 statin 97
CCCC#Cc1cnc2c(c1)C(=O)N([C@@H](C)CO)C[C@H](C)[C@H](CN(C)Cc1ccc3c(c1)OCO3)O2	none (no result: Mot1-301 SUMO)
C[N+]1(C)CCC(OC(=O)C(O)(c2ccccc2)C2CCCC2)C1 (centres undefined)	Mot1-301 SUMO 373
O=C(N[C@H]1CC[C@@H](CCNS(=O)(=O)c2cccc(Cl)c2)O[C@H]1CO)c1ccncc1	none (no result: Mot1-301 SUMO)
CSc1ccc(Cl)c(C(=O)OCC(=O)N2CCN(c3ccccc3)CC2)c1	none (no result: Mot1-301 SUMO)
CC(C)c1onc(C(=O)NCc2ccc(F)cc2)c1[N+](=O)[O-]	Mot1-301 SUMO 286.1 (no result: Cneo AK release, C2C12 statin)
COc1ccc(S(=O)(=O)Nc2ccc3c(c2)CC(=O)N([C@@H](C)CO)C[C@@H](C)[C@H](CN(C)CC2CCCCC2)O3)cc1	none (no result: Mot1-301 SUMO)
COc1ccccc1C(=O)Nc1ccc2c(c1)OC[C@H](C)N(CC1CC1)C[C@H](C)[C@H](OC)CN(C)C2=O	none (no result: Mot1-301 SUMO, Cneo AK release)
CC(=O)c1ccc(N/N=C2/CCCNC2=O)cc1	none (no result: C2C12 statin)
CC(=O)c1ccc(OCC(O)CN2CC(C)OC(C)C2)cc1 (centres undefined)	none
Cc1noc(C)c1NC(=O)Nc1ccc2c(c1)C(=O)N([C@@H](C)CO)C[C@H](C)[C@H](CN(C)Cc1ccncc1)OCCCC[C@H](C)O2	none (no result: Mot1-301 SUMO, C2C12 statin)
CC(C)C#Cc1ccc2c(c1)O[C@H](CN(C)C(=O)c1ccccn1)[C@@H](C)CN([C@H](C)CO)S2(=O)=O	none (no result: Mot1-301 SUMO)
C[C@@H]1CN([C@@H](C)CO)C(=O)CCCn2cc(nn2)CO[C@@H]1CN(C)Cc1ccc(O)cc1	none (no result: Mot1-301 SUMO)
COc1cccc(C(C(=O)NC(C)(C)C)N(C(=O)CCC(=O)Nc2cc(C)on2)C(C)C)c1OC (centres undefined)	none (no result: Cneo AK release, C2C12 statin)
CC(C)c1ccc(/C=C2\SC(N3CCCC3)=NC2=O)cc1	none (no result: Cneo AK release, C2C12 statin)
CCOC(=O)Cn1c(=O)oc2cc(S(=O)(=O)NCCC(C)C)ccc21	none
Cc1noc(C)c1S(=O)(=O)Nc1ccc2c(c1)C(=O)N([C@H](C)CO)C[C@@H](C)[C@@H](CN(C)C(=O)Nc1ccc(C(F)(F)F)cc1)OCCCC[C@@H](C)O2	none (no result: Mot1-301 SUMO, C2C12 statin)
Cc1nc(CSc2ccc(Cl)cc2)cc(N2CC(C)OC(C)C2)n1 (centres undefined)	C2C12 statin 107
C[C@@H]1CCCCO[C@@H](CN(C)C(=O)Nc2cccc3ccccc23)[C@H](C)CN([C@@H](C)CO)C(=O)c2cc(NS(=O)(=O)c3cn(C)cn3)ccc2O1	none (no result: Mot1-301 SUMO, C2C12 statin)
CCCCn1c(=O)c(-c2ccccc2)c(O)c2ccccc21	C2C12 statin 120.0
CCC1CCCCN1CCNC(=O)CNS(=O)(=O)c1ccc2nc(C)sc2c1 (centres undefined)	Mot1-301 SUMO 314.9
NS(=O)(=O)c1cc2c(cc1Cl)NC(C1C[C@H]3C=C[C@@H]1C3)NS2(=O)=O (some centres undefined)	Mot1-301 SUMO 563!
COCC(=O)Nc1ccc2c(c1)[C@@H]1C[C@H](CC(=O)NCc3ccccc3OC)O[C@H](CO)[C@@H]1O2	none (no result: Mot1-301 SUMO)
CCCNC(=O)Nc1ccc2c(c1)C(=O)N(C)[C@H]1CC[C@H](CC(=O)Nc3ccccc3F)O[C@@H]1CO2	none (no result: Mot1-301 SUMO)
CCCN(C)C[C@@H]1Oc2cc(-c3cncnc3)ccc2S(=O)(=O)N([C@@H](C)CO)C[C@@H]1C	none (no result: Mot1-301 SUMO, Cneo AK release)
COc1ccc(NC(=O)N(C)C[C@H]2Oc3ccc(NS(=O)(=O)c4c(C)noc4C)cc3C(=O)N([C@H](C)CO)C[C@@H]2C)cc1	C2C12 statin 123.6
C[C@@H]1CN([C@@H](C)CO)C(=O)c2cc(NC(=O)c3ccncc3)ccc2O[C@@H](C)CCCCO[C@H]1CN(C)Cc1ccncc1	none (no result: Mot1-301 SUMO, C2C12 statin)
CN(C)S(=O)(=O)c1ccc(S(=O)(=O)N(Cc2ccco2)Cc2ccccc2Cl)cc1	none
Cc1ccc2cc(CN(Cc3ccco3)C(=O)c3ccccc3)c(=O)[nH]c2c1C	C2C12 statin 137.4
CN(C)c1ncnc2c1nnn2C1OC(CO)C(O)C1O (centres undefined)	none (no result: Mot1-301 SUMO)
Fc1ccc(NC(=S)Nc2ccc(F)c(Cl)c2)cc1Cl	C2C12 statin 69
Cc1ccc(F)cc1NC(=O)CCc1c(C)[nH]c(=O)c(C#N)c1C	none
COc1cc2cnc(-c3ccsc3)cc2cc1OC	none
COc1cccc(NC(=O)N2C[C@H](O)COC[C@H]3O[C@@H](CC(=O)NCc4ccccc4F)CC[C@@H]32)c1	Cneo AK release 119 (no result: Mot1-301 SUMO)
CNC(=O)C[C@@H]1CC[C@@H]2[C@H](COC[C@@H](O)CN2C(=O)Nc2ccc3c(c2)OCO3)O1	Cneo AK release 113 (no result: Mot1-301 SUMO)
CC(C)NC(=O)N(C)C[C@H]1Oc2ncc(C#CC3CCCCC3)cc2C(=O)N([C@H](C)CO)C[C@H]1C	none (no result: Mot1-301 SUMO, Cneo AK release)
C[C@@H]1CCCCO[C@H](CN(C)C(=O)Nc2ccc3c(c2)OCO3)[C@H](C)CN([C@H](C)CO)C(=O)c2cc(NC(=O)CCCN(C)C)ccc2O1	none (no result: Mot1-301 SUMO, C2C12 statin)
CS(=O)(=O)N1[C@@H]2Cn3c(ccc(C4=CCCCC4)c3=O)[C@H]1[C@@H](C(=O)N1CCCCC1)[C@@H]2CO	none (no result: Mot1-301 SUMO)
O=C(NCCCN1CCC(Cc2ccccc2)CC1)C1CCN(S(=O)(=O)N2CCOCC2)CC1	C2C12 statin 90 (no result: Mot1-301 SUMO)
COc1cccc(C(C(=O)NC(C)(C)C)N(C(=O)CCC(=O)Nc2cc(C)on2)C(C)(C)C)c1OC (centres undefined)	C2C12 statin 66.6
O=C(CC1C(=O)NCCN1Cc1c(F)cccc1Cl)NC1CCCCCC1 (centres undefined)	none
C[C@@H]1CN([C@@H](C)CO)S(=O)(=O)c2ccc(-c3cccc(C#N)c3)cc2O[C@H]1CN(C)C(=O)Nc1cc(F)ccc1F	none (no result: Mot1-301 SUMO)
CO[C@H]1CN(C)C(=O)c2ccc(NC(=O)C3CCOCC3)cc2OC[C@@H](C)N(C(=O)c2ccccc2)C[C@@H]1C	none (no result: Mot1-301 SUMO, Cneo AK release)
COCCNC(=O)C[C@H]1CC[C@H]2[C@@H](COc3ccc(NC(=O)CC(F)(F)F)cc3C(=O)N2C)O1	none (no result: Mot1-301 SUMO)
COc1ccc(NC(=O)CCNS(=O)(=O)c2cc(Br)cnc2N)c(OC)c1	none
CO[C@@H]1CN(C)C(=O)c2ccc(NC(=O)NC(C)C)cc2OC[C@H](C)N(C(=O)CC2CC2)C[C@@H]1C	none (no result: Mot1-301 SUMO)
